Measured values as given in ChEMBL document CHEMBL5107939, “Optimization of brain-penetrant picolinamide derived leucine-rich repeat kinase 2 (LRRK2) inhibitors” (RSC Med Chem, 2021).
pIC50: −log10 of the molar value.

Key:
Homo sapiens [1] = organism: Homo sapiens; experiment: Selectivity ratio, ratio of IC50 for inhibition of CLK2 (unknown origin) to IC50 for inhibition of recombinant human GST20 tagged truncated LRRK2 G2019S mutant
[2] = Oral bioavailability in CD rat measured after 120 mins by LC-MS/MS analysis; type: ADME, organism-based; settings: in vivo
Homo sapiens [3] = organism: Homo sapiens; experiment: Selectivity of inhibition of human LRRK2 to human IRAK4
[4] = Toxicity in CD rat assessed micronucleus induction in bone marrow at 50 to 100 mg/kg, po BID administered for 4 days; type: organism-based; settings: in vivo, 96 h, dose 50-100 mg/kg, time 4 day
[5] = MRT in po dosed Beagle dog and measured upto 24 hrs by LC-MS/MS analysis; type: ADME, organism-based, Canis lupus familiaris; settings: in vivo
[6] = biological target: T1, Adenosine receptor A1 (Homo sapiens) (UniProt P30542); experiment: Inhibition of human adenosine A1 receptor at 10 uM by radioligand binding assay
T1 sequence (whole entry): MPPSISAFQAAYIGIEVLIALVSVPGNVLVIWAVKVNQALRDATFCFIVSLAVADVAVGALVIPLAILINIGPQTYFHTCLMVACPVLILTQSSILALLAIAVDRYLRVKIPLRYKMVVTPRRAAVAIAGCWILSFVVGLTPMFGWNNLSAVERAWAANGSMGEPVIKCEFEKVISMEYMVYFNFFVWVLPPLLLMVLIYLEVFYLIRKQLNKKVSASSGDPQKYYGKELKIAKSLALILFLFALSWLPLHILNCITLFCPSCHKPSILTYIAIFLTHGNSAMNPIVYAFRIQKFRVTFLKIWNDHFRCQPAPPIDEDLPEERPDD
Procedure, shortened: (§1)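 Single-concentration radioligand binding screen (Eurofins Panlabs); IC50 by non-linear least-squares regression; Ki via Cheng-Prusoff from observed IC50, radioligand concentration and historical KD; Hill coefficient reported.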

[7] = Inhibition of calcium channel (unknown origin); parameters: species or system Homo sapiens
[8] = biological target: Dual specificity protein kinase CLK2 (Homo sapiens, UniProt P49760); experiment: Inhibition of CLK2 (unknown origin) assessed as substrate phosphorylation using coumarin and fluorescein-labeled peptide as substrate incubated for 1 hr by Z'-LYTE kinase assay
Chain of Dual specificity protein kinase CLK2 (P49760 whole entry): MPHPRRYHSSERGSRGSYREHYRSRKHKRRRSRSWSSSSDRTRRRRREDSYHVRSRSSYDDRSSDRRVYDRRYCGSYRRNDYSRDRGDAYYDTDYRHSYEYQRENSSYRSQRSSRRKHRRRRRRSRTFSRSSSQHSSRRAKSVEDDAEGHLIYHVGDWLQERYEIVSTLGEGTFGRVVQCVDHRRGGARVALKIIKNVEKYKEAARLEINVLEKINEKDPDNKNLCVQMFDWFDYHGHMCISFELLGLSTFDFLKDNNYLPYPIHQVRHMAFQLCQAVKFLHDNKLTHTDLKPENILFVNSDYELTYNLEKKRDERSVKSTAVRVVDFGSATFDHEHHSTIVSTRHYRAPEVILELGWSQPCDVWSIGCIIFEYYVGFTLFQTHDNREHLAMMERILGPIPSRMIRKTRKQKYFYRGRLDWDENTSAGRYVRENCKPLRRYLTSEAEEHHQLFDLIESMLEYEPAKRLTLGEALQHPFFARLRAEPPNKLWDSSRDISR
Procedure, shortened: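 CLK2 Z'-LYTE coupled-enzyme kit format, 10-point titration from DMSO; enzyme, substrate and compound reacted 1 h at ambient temperature; after development solution, read at excitation 400 nm; activity from coumarin 445 nm/fluorescein 520 nm emission ratio.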

[9] = Brain to plasma permeability coefficient, Kp in CD rat plasma assessed as unbound fraction at 3 to 100 mg/kg, po and measured after 2 hrs by LC/MS/MS analysis; type: ADME, organism-based; settings: in vivo, dose 3-100 mg/kg
[10] = Oral bioavailability in Beagle dog and measured upto 24 hrs by LC-MS/MS analysis; type: ADME, organism-based, Canis lupus familiaris; settings: in vivo
[11] = Plasma clearance in po dosed Beagle dog and measured upto 24 hrs by LC-MS/MS analysis; type: ADME, organism-based, Canis lupus familiaris
[12] = biological target: Adenosine receptor A2a (Homo sapiens) (UniProt P29274); experiment: Inhibition of human adenosine A2A receptor at 10 uM by radioligand binding assay; procedure, shortened: as §1
Chain of Adenosine receptor A2a (Homo sapiens) (P29274 whole entry): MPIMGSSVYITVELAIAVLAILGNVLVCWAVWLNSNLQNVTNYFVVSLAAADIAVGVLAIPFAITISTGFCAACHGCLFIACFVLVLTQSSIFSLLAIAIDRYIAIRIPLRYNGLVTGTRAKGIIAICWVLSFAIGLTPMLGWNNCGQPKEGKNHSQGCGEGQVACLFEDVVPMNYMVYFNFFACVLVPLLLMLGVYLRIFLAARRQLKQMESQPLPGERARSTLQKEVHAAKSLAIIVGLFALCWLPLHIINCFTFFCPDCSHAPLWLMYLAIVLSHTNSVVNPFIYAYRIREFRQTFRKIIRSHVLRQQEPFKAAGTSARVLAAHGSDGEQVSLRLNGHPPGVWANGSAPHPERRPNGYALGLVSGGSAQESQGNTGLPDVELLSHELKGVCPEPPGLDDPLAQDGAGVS

[13] = Drug metabolism in human hepatocytes assessed as (R)-2-(1-(4-amino-5-(trifluoromethyl)pyridin-2-yl)pyrrolidin-3-yl)propan-2-ol metabolite formation compound at 0.3 uM and measured after 120 mins by LC-MS/MS analysis; type: ADME, cell-based, Hepatocyte; settings: 2 h
[14] = In vivo inhibition of LRRK2 in CD rat assessed as reduction in serine 935 phosphorylated LRRK2 in striatum at 3 mg/kg, po and measured after 2 hrs by MSD immunoassay; type: functional
Procedure, shortened: (§2)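 Male CD rats (125-150 g) dosed orally with compound suspended in 10% Tween 80 (5 mL/kg) or vehicle, euthanized by CO2 2 h later; striatum dissected, frozen on dry ice; pSer935 LRRK2 measured by MSD immunoassay as pSer935/total LRRK2 ratio, mean ± S.E.M.; one-way ANOVA with Dunnett's post hoc test.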

[15] = In vivo inhibition of LRRK2 in CD rat assessed as reduction in serine 935 phosphorylated LRRK2 in striatum at 10 mg/kg, po and measured after 2 hrs by MSD immunoassay; type: functional; procedure, shortened: as §2
[16] = MRT in po dosed CD rat measured after 120 mins by LC-MS/MS analysis; type: ADME, organism-based; settings: in vivo
[17] = biological target: Voltage-gated inwardly rectifying potassium channel KCNH2 (Homo sapiens, UniProt Q12809); experiment: Inhibition of human ERG tail current in cells at -80 mV holding potential by PatchXpress automated patch clamp assay; type: toxicity
Chain of Voltage-gated inwardly rectifying potassium channel KCNH2 (Q12809 whole entry): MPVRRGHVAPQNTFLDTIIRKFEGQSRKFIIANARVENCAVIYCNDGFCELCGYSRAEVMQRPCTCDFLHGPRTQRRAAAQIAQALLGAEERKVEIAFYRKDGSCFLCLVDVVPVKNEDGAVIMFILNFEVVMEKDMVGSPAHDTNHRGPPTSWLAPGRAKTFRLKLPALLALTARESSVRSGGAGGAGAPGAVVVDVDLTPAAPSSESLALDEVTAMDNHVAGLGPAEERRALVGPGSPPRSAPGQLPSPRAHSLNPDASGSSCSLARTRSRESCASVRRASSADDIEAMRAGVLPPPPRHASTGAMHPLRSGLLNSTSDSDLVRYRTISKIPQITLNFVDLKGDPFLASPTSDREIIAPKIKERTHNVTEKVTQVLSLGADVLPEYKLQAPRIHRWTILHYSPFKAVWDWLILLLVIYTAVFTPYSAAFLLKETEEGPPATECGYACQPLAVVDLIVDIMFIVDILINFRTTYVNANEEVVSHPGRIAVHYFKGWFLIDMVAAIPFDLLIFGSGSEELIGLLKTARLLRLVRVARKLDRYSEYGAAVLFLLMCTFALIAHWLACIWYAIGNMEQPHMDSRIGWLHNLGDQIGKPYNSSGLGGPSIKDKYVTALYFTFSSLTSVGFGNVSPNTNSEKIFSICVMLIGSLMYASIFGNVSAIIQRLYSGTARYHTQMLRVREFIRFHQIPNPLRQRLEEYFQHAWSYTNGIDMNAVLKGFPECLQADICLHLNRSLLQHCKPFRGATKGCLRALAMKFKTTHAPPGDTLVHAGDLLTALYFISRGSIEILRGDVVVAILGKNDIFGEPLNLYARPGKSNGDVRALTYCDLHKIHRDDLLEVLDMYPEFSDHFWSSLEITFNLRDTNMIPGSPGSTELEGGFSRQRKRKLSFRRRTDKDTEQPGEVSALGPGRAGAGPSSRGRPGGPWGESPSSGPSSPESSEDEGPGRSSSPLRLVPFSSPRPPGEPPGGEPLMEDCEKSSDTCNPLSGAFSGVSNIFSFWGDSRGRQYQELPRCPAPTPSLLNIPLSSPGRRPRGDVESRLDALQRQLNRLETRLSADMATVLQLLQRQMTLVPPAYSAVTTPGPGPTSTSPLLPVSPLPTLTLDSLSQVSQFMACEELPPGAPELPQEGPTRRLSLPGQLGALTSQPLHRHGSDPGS

[18] = Mutagenicity in Salmonella typhimurium TA1535 at 30 to 5000 ug in presence of S9 metabolic activation system for 48 hrs by ames test; type: toxicity, Salmonella enterica subsp. enterica serovar Typhimurium; settings: in vitro, dose 30-5000 µg
Procedure, shortened: (§3)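 Plate incorporation Ames test with S9 from phenobarbital/beta-naphthoflavone-induced male Wistar Han rat liver; 30, 100, 300, 1000, 3000, 5000 µg/plate; triplicate minimal glucose agar plates with trace histidine; 48 h at 37 °C; positive if 2-fold revertant increase over vehicle with dose relation.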

[19] = biological target: Sodium channel protein type 5 subunit alpha (Homo sapiens, UniProt Q14524); experiment: Inhibition of human NaV1.5 expressed in HEK293 by PatchXpress automated patch clamp assay; type: cell-based
Homo sapiens [20] = organism: Homo sapiens; experiment: Selectivity of inhibition of human LRRK2 to human MINK1
Cavia porcellus = organism: Cavia porcellus; experiment: Inhibition of guinea pig adenosine transporter at 1 uM by radioligand binding assay; procedure, shortened: as §1
[21] = Mutagenicity in Salmonella typhimurium TA100 at 30 to 5000 ug in presence of S9 metabolic activation system for 48 hrs by ames test; type: toxicity, Salmonella enterica subsp. enterica serovar Typhimurium; settings: dose 30-5000 µg; procedure, shortened: as §3
[22] = biological target: T2, Leucine-rich repeat serine/threonine-protein kinase 2 (Homo sapiens, UniProt Q5S007, G2019S); experiment: Inhibition of recombinant human GST20 tagged truncated LRRK2 G2019S mutant assessed as substrate phosphorylation preincubated for 15 mins followed by substrate addition and measured after 90 mins using fluorescein-labeled LRRK2tide as substrate in presence of ATP by TR-FRET based Lanthascreen kinase activity assay
T2 sequence (Q5S007 whole entry G2019S, the tested form may be a part): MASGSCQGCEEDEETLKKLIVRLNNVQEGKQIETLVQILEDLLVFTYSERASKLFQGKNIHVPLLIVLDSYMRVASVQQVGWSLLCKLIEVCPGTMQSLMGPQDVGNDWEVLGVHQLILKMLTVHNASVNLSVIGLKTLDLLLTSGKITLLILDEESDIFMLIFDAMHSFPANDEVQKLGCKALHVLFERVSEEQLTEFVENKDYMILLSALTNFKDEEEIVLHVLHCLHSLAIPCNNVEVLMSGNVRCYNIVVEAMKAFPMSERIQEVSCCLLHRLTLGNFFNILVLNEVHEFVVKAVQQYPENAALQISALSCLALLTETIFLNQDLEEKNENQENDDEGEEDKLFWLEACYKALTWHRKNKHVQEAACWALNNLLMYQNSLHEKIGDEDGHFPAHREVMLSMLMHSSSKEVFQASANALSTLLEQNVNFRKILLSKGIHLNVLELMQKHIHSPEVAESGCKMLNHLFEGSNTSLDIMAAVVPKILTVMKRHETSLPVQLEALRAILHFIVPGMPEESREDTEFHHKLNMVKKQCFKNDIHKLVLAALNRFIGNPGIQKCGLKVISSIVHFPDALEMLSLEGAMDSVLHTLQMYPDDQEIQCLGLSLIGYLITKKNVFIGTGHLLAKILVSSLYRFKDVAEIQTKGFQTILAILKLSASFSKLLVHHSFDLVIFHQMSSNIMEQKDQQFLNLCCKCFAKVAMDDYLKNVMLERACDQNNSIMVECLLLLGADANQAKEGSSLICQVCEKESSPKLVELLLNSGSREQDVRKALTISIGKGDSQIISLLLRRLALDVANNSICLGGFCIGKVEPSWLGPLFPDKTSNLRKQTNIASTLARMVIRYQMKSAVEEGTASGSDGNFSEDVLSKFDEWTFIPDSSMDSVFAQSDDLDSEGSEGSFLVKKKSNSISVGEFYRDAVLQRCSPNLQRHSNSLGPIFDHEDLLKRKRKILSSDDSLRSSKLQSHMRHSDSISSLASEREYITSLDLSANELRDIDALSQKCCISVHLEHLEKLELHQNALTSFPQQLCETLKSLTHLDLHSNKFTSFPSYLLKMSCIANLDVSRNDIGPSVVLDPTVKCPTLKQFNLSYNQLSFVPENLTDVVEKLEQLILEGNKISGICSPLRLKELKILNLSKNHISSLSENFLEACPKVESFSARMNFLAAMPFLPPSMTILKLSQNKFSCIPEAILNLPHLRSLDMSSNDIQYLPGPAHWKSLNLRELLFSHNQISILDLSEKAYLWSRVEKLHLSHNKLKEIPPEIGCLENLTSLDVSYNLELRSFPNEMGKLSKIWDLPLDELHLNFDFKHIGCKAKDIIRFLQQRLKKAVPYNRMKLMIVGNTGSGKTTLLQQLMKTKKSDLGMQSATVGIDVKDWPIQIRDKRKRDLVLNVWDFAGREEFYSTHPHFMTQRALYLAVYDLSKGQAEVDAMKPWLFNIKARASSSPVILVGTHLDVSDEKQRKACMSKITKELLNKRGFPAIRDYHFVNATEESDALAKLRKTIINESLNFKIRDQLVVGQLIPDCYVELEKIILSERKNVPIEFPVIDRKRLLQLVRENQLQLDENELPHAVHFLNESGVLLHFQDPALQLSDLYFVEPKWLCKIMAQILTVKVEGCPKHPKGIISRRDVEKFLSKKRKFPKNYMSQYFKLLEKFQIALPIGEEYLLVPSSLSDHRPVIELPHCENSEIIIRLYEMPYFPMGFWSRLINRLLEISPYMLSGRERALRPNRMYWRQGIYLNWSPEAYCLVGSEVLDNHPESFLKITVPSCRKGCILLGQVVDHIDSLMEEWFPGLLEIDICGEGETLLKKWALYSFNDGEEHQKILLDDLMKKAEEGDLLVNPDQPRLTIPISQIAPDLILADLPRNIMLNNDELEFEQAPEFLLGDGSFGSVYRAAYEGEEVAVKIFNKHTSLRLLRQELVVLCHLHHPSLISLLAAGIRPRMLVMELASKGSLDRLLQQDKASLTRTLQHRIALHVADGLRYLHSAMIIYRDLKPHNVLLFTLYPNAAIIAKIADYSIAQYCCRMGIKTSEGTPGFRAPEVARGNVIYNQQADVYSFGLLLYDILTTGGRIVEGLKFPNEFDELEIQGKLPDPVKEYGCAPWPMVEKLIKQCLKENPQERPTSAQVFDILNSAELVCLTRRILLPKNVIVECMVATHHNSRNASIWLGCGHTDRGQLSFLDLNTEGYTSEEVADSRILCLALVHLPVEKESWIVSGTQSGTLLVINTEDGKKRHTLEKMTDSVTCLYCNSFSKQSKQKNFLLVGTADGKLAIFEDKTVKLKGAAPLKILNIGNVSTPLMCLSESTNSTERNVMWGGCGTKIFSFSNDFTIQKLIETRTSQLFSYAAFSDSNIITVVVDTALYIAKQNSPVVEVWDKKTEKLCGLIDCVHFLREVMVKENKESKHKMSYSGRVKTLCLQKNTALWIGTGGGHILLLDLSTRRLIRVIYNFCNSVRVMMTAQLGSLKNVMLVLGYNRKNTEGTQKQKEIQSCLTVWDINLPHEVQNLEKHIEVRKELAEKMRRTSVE
Procedure, shortened: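 Enzyme 1.25 nM in 50 mM Tris pH 8.5, 10 mM MgCl2, 0.01% Brij-35, 1 mM EGTA, 2 mM DTT, 0.05 mM orthovanadate. Compound (top 9.99 µM in DMSO, ten-point serial dilution) preincubated 15 min at RT. […] Stopped with EDTA plus 2 nM Tb anti-pERM, 1 h RT. 520/495 nm ratio read. IC50 from 4-parameter logistic fit, mean of several runs.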

[23] = biological target: Substance-P receptor (Homo sapiens) (UniProt P25103); experiment: Inhibition of human tachykinin NK1 receptor at 10 uM by radioligand binding assay; procedure, shortened: as §1
Chain of Substance-P receptor (Homo sapiens) (P25103 whole entry): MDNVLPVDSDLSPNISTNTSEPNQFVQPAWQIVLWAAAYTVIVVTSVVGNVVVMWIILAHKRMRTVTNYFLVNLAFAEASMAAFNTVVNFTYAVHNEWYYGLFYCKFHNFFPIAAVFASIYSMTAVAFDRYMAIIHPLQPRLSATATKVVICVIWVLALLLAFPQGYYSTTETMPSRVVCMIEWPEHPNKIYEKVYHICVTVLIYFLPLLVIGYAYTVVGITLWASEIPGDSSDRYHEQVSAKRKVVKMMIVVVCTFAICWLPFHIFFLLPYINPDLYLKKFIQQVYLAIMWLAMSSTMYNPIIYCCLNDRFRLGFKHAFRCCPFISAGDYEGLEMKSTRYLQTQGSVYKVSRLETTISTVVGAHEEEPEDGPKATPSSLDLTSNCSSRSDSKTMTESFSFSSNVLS

[24] = system: P-gp (rat Mdr1a) (Homo sapiens); experiment: Substrate activity at P-gp (unknown origin) expressed in LLC-PK1 cells transfected with rat Mdr1a assessed as apparent permeability at 0.1 uM incubated for 3 hrs by LC-MSMS analysis; type: ADME, cell-based
[25] = Intrinsic clearance in po dosed CD rat measured after 120 mins by LC-MS/MS analysis; type: ADME, organism-based; settings: in vivo, 2 h
[26] = Drug metabolism in rat hepatocytes assessed as (R)-2-(1-(4-amino-5-(trifluoromethyl)pyridin-2-yl)pyrrolidin-3-yl)propan-2-ol metabolite formation compound at 0.3 uM and measured after 120 mins by LC-MS/MS analysis; type: ADME, cell-based, Hepatocyte; settings: 2 h
[27] = Plasma clearance in po dosed CD rat measured after 120 mins by LC-MS/MS analysis; type: ADME, organism-based
[28] = In vivo inhibition of LRRK2 in CD rat assessed as reduction in serine 935 phosphorylated LRRK2 in striatum at 30 mg/kg, po and measured after 2 hrs by MSD immunoassay; type: functional; procedure, shortened: as §2
Homo sapiens [29] = organism: Homo sapiens; experiment: Selectivity of inhibition of human LRRK2 to human CLK2
[30] = Intrinsic clearance in po dosed Beagle dog and measured upto 24 hrs by LC-MS/MS analysis; type: ADME, organism-based, Canis lupus familiaris; settings: in vivo
[31] = Toxicity in CD rat assessed clinical signs of toxicity at 50 to 100 mg/kg, po BID administered for 4 days; type: organism-based; settings: in vivo, 96 h, dose 50-100 mg/kg, time 4 day
[32] = biological target: T2, Leucine-rich repeat serine/threonine-protein kinase 2; experiment: Inhibition of human LRRK2 G2019S mutant expressed in human SH-SY5Y cells assessed as inhibition of tetracycline induced LRRK2 phosphorylation at Ser935 residue incubated for 90 mins by MSD assay; type: cell-based
Procedure, shortened: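 SH-SY5Y neuroblastoma cells carrying LRRK2 G2019S, grown in DMEM/F-12 with GlutaMax, 10% Tet-free FBS, nonessential amino acids and pen-strep at 37 °C, 5% CO2. Expression induced with Tet (2 µg/ml) 48-72 h before treatment. Compound exposure 90 min. Lysates captured on anti-LRRK2-coated MSD plates, probed for pSer935 or total LRRK2 with Sulfo-Tag read-out. IC50 from standard 4P fit of % inhibition.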

[33] = Mutagenicity in Salmonella typhimurium TA98 at 30 to 5000 ug in presence of S9 metabolic activation system for 48 hrs by ames test; type: toxicity, Salmonella enterica subsp. enterica serovar Typhimurium; settings: dose 30-5000 µg; procedure, shortened: as §3
[34] = In vivo inhibition of LRRK2 in CD rat assessed as reduction in serine 935 phosphorylated LRRK2 in striatum at 100 mg/kg, po and measured after 2 hrs by MSD immunoassay; type: functional; procedure, shortened: as §2

SMILES: Cn1cc(-c2cccc(C(=O)Nc3cc(N4CC[C@@H](C(C)(C)O)C4)ncc3C(F)(F)F)n2)cn1
- Ratio IC50 (Homo sapiens [1]): 63
- bioavailability [2]: 16%
- Selectivity ratio (Homo sapiens [3]): > 100
- Activity [4]: Non-Toxic
- MRT [5]: 3.6 h
- inhibition [6]: > 50%
- pIC50 [7]: 4.66
- pIC50 [8]: 7.20
- Kp [9]: 0.6
- bioavailability [10]: 43%
- CL/F [11]: 15 mL/min/kg
- inhibition [12]: > 50%
- Drug metabolism [13]: Metabolite_Detected
- inhibition in vivo at 3 mg/kg [14]: 2%
- inhibition in vivo at 10 mg/kg [15]: 13%
- MRT [16]: 5.2 h
- pIC50 [17]: 5.12
- Activity [18]: Non-Toxic
- pIC50 [19]: 4.52
- Selectivity ratio (Homo sapiens [20]): > 100
- inhibition (Cavia porcellus): > 50%
- Activity [21]: Non-Toxic
- pIC50 [22]: 9.00
- inhibition [23]: > 50%
- Papp at 3 h, 0.1 µM [24]: 35 ×10⁻⁶ cm/s
- CL [25]: 5722 mL/min/kg
- Drug metabolism [26]: Metabolite_Detected
- CL/F [27]: 10 mL/min/kg
- inhibition in vivo at 30 mg/kg [28]: 35%
- Selectivity ratio (Homo sapiens [29]): > 100
- CL [30]: 14531 mL/min/kg
- Activity [31]: Non-Toxic
- pIC50 [32]: 8.60
- Activity [33]: Non-Toxic
- inhibition in vivo at 100 mg/kg [34]: 56%
